{"data": "Experimental data gathered from unrelated publications", "gag-pol reverse transcriptase": "Gag-Pol polyprotein, reverse transcriptase (gag-pol, Human immunodeficiency virus 1, UniProt P03366)", "gyrA": "DNA gyrase subunit A (gyrA, Escherichia coli K-12, UniProt P0AES4)", "OPRD1": "Delta-type opioid receptor (OPRD1, Homo sapiens, UniProt P41143)", "note": "Protocols differ between the studies behind these lines. pEC50, pIC50, pKi: −log10 of the molar value."}
{"SMILES": "Cc1cc(C)cc(S(=O)(=O)c2c(C(=O)NCCCNS(=O)(=O)c3cccnc3)[nH]c3ccc(Cl)cc23)c1", "target": "gag-pol reverse transcriptase", "test": "enzyme activity, inhibitor, ELISA", "measurement": "pIC50", "result": 7.39}
{"SMILES": "CC(C)Oc1c(-n2cc(-c3ccc(NC(=O)C(CC(N)=O)NC(=O)c4ccc(NC(=O)c5ccc(C#N)cc5)cc4)cc3)nn2)ccc(C(=O)Nc2ccc(C(=O)O)cc2)c1O (stereo not shown)", "target": "gyrA", "test": "enzyme activity, inhibitor", "measurement": "pIC50", "result": 5.82}
{"SMILES": "CNC(=O)[C@@]12C[C@@H]1[C@@H](n1cnc3c(NC)cc(C#Cc4ccc(Cl)s4)nc31)[C@H](O)[C@@H]2O", "target": "OPRD1", "test": "ligand displacement, radioligand", "measurement": "pKi", "result": "< 5.00"}
{"SMILES": "Cc1cc(C)cc(S(=O)(=O)c2c(C(=O)NCCCCNS(=O)(=O)c3ccc(F)cc3)[nH]c3ccc(Cl)cc23)c1", "target": "gag-pol reverse transcriptase", "test": "enzyme activity, inhibitor, ELISA", "measurement": "pIC50", "result": 6.82}
{"SMILES": "CO[C@@H](C(N)=O)[C@H](NC(=O)c1ccc(NC(=O)c2ccc(C#N)cc2)cc1)C(=O)Nc1ccc(C(=O)Nc2ccc(C(=O)Nc3ccc(C(=O)O)cc3)c(O)c2OC(C)C)cc1", "target": "gyrA", "test": "enzyme activity, inhibitor", "measurement": "pIC50", "result": 6.40}
{"SMILES": "Cc1cc(C)cc(S(=O)(=O)c2c(C(=O)NCCCCCNS(=O)(=O)c3cccnc3)[nH]c3ccc(Cl)cc23)c1", "target": "gag-pol reverse transcriptase", "test": "enzyme activity, inhibitor, ELISA", "measurement": "pIC50", "result": 7.02}
{"SMILES": "CNC(=O)[C@@]12C[C@@H]1[C@@H](n1cnc3c(NC)nc(C#Cc4ccc(Cl)s4)nc31)[C@H](O)[C@@H]2O", "target": "OPRD1", "test": "ligand displacement, radioligand", "measurement": "pKi", "result": "< 5.00"}
{"SMILES": "CC(C)Oc1c(NC(=O)c2ccc(NC(=O)[C@H](CC(N)=O)NC(=O)c3ccc(NC(=O)c4ccc(C#N)s4)cc3)cc2)ccc(C(=O)Nc2ccc(C(=O)O)cc2)c1O", "target": "gyrA", "test": "enzyme activity, inhibitor", "measurement": "pIC50", "result": 6.30}
{"SMILES": "Cc1ccc(S(=O)(=O)NCCCCCNC(=O)c2[nH]c3ccc(Cl)cc3c2S(=O)(=O)c2cc(C)cc(C)c2)cc1", "target": "gag-pol reverse transcriptase", "test": "enzyme activity, inhibitor, ELISA", "measurement": "pIC50", "result": 6.89}
{"SMILES": "CCn1c(-c2nc3ccc(C(=O)N4CCCC(N)C4)cc3n2C)cc2ccccc21 (stereo not shown)", "target": "5-hydroxytryptamine receptor 3A (HTR3A, Homo sapiens, UniProt P46098)", "test": "calcium signal, agonist", "measurement": "pEC50", "result": "< 4.30"}
{"SMILES": "Cc1cc(C)cc(S(=O)(=O)c2c(C(=O)NCCCNS(=O)(=O)c3ccccc3F)[nH]c3ccc(Cl)cc23)c1", "target": "gag-pol reverse transcriptase", "test": "enzyme activity, inhibitor, ELISA", "measurement": "pIC50", "result": 7.12}
{"SMILES": "CC(C)COc1c(NC(=O)c2ccc(NC(=O)[C@H](CC(N)=O)NC(=O)c3ccc(NC(=O)c4ccc([N+](=O)[O-])cc4)cc3)cc2)ccc(C(=O)Nc2ccc(C(=O)O)cc2)c1O", "target": "gyrA", "test": "enzyme activity, inhibitor", "measurement": "pIC50", "result": 6.05}
{"SMILES": "Cc1cc(C)cc(S(=O)(=O)c2c(C(=O)NCCCNS(=O)(=O)c3ccc(C#N)cc3)[nH]c3ccc(Cl)cc23)c1", "target": "gag-pol reverse transcriptase", "test": "enzyme activity, inhibitor, ELISA", "measurement": "pIC50", "result": 7.00}
{"SMILES": "CC(C)Oc1c(NC(=O)c2ccc(NC(=O)[C@H](CC(N)=O)NC(=O)c3ccc(-c4nn[nH]c4-c4ccc(C#N)cc4)cc3)cc2)ccc(C(=O)Nc2ccc(C(=O)O)cc2)c1O", "target": "gyrA", "test": "enzyme activity, inhibitor", "measurement": "pIC50", "result": "< 4.30"}
{"SMILES": "N#Cc1ccc(Nc2nc(N)cc(Oc3ccc(-c4cccc(C#N)c4)cc3F)n2)cc1", "target": "gag-pol reverse transcriptase", "test": "enzyme activity, inhibitor", "measurement": "pIC50", "result": 6.47}
{"SMILES": "CCCCC(=O)[C@@]12C[C@@H]1[C@@H](n1ccc3c(NC)nc(C#Cc4ccc(Cl)s4)nc31)[C@H](O)[C@@H]2O", "target": "OPRD1", "test": "ligand displacement, radioligand", "measurement": "pKi", "result": "< 5.00"}
{"SMILES": "N#Cc1ccc(Nc2nc(N)cc(Oc3c(F)cc(-c4ccccc4)cc3F)n2)cc1", "target": "gag-pol reverse transcriptase", "test": "enzyme activity, inhibitor", "measurement": "pIC50", "result": 7.15}
{"SMILES": "O[C@@H]1[C@H](O)[C@@H]2C[C@@H]2[C@H]1n1cnc2c(NCCc3ccccc3)nc(C#Cc3ccccc3)nc21", "target": "OPRD1", "test": "ligand displacement, radioligand", "measurement": "pKi", "result": "< 5.00"}
{"SMILES": "CC(C)Oc1c(NC(=O)c2ccc(NC(=O)[C@H](CC(N)=O)NC(=O)c3ccc(NC(=O)c4ccc(C5(C(F)(F)F)N=N5)cc4)cc3)cc2)ccc(C(=O)Nc2ccc(C(=O)O)cc2)c1O", "target": "gyrA", "test": "enzyme activity, inhibitor", "measurement": "pIC50", "result": 4.80}
{"SMILES": "CNc1nc(C#Cc2ccc(Cl)s2)nc2c1ncn2[C@H]1[C@H](O)[C@H](O)[C@]2(C(=O)OC(C)C)C[C@H]12", "target": "OPRD1", "test": "ligand displacement, radioligand", "measurement": "pKi", "result": "< 5.00"}
{"SMILES": "CC1=C(/C=C/C2=CCC[C@]3(C)[C@@H]([C@H](C)CCCC(C)(C)O)CC[C@@H]23)C[C@@H](O)CC1", "target": "Oxysterols receptor LXR-alpha (NR1H3, Homo sapiens, UniProt Q13133)", "test": "coactivator recruitment, agonist, TR-FRET", "measurement": "pEC50", "result": "7.00 to 8.00"}
{"SMILES": "CNC(=O)[C@@]12C[C@@H]1[C@@H](n1cnc3c(NC)nc(C#Cc4ccc(F)c(F)c4)nc31)[C@H](O)[C@@H]2O", "target": "OPRD1", "test": "ligand displacement, radioligand", "measurement": "pKi", "result": "< 5.00"}
{"SMILES": "Cc1cc(C)cc(S(=O)(=O)c2c(C(=O)NCCCCNS(=O)(=O)c3ccc(Cl)cc3)[nH]c3ccc(Cl)cc23)c1", "target": "gag-pol reverse transcriptase", "test": "enzyme activity, inhibitor, ELISA", "measurement": "pIC50", "result": 7.03}
{"SMILES": "CNc1nc(C#Cc2ccccc2)nc2c1ncn2[C@H]1[C@H](O)[C@H](O)[C@@H]2C[C@@H]21", "target": "OPRD1", "test": "ligand displacement, radioligand", "measurement": "pKi", "result": "< 5.00"}
{"SMILES": "Cc1cc(C)cc(S(=O)(=O)c2c(C(=O)NCCCCCNS(=O)(=O)c3ccc([N+](=O)[O-])cc3)[nH]c3ccc(Cl)cc23)c1", "target": "gag-pol reverse transcriptase", "test": "enzyme activity, inhibitor, ELISA", "measurement": "pIC50", "result": 6.80}
